Data taken from the RNAGym collection of RNA variant scans (doi:10.1126/science.aae0568).
Variants at the floor of the assay were thinned out.

B1: tRNA (parent)
chain: GUUCCGUUGGCGUAAUGGUAACGCGUCUCCCUCCUAAGGAGAAGACUGCGGGUUCGAGUCCCGUACGGAACG

Variants of: B1
Experiment: yeast fitness relative to wild type (ratio to wild type); higher = fitter; tRNA-Arg(CCU), competitive growth, 37 C, YPD
How it was run: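 Variants of the tRNA-Arg(CCU) gene, chemically synthesised with a 3% per-site mutation rate at 69 sites, were placed at the native genomic locus in Saccharomyces cerevisiae. The pooled strains were competed in YPD at 37°C for 24 hours in six parallel replicates. Gene amplicons from the start population and from each end population were read by 100-nucleotide paired-end sequencing. Darwinian fitness relative to wild type came from changes in genotype frequencies; genotypes needed ≥ 100 starting reads, and estimates < 0.5 were set to 0.5.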

Variant | yeast fitness
G12C C46U G51C U64A | ≤ 0.5
U13A C33G U54A U59A | ≤ 0.5
U13A A43C A57C | ≤ 0.5
U13A C34G U54A | 0.609
U13A C24A G51A C61A A69U | ≤ 0.5
G12C C30G A45U C46A | 0.608
U13A A42C G68C | 0.529
U13A C27U G44C | 0.637
U13A C30G C31U C33G | ≤ 0.5
G12C G39C G50C C61G | ≤ 0.5
G12C U19A A42C G50C G56C | ≤ 0.5
G12C U28C U59A | 0.586
G12C U16A C49G | 0.593
U13A C22G C24G A36U A40C G51C | 0.548
G12C G58A A65U | 0.72
U13A A15U U16A A36U G44C G56A | ≤ 0.5
U13A C22U G51A C62G G63C C66G A69U | ≤ 0.5
U13A A42U | 1.03
U13A A15C C33G C49U C61U | 0.574
G12C U13G C33U C55U G56A | ≤ 0.5
U13A C55U G58A U59C C62U | ≤ 0.5

Variant | yeast fitness
G12C U35A | 0.774
G12C U35G | 0.677
G12C U35C | 0.691
U13A A43U | 0.855
U13A A45C G48A | 1.26
G12C U16A C27G A36G C46U C61U G68A | ≤ 0.5
G12C G52C C66U | ≤ 0.5
U13A A37U G41C U59C | ≤ 0.5
G12C G68C | 0.823
U13A C33U A42G G52C A65G | ≤ 0.5
U13A C27U C66U | 0.787
G12C G17C C22A U32A C34A A65C | ≤ 0.5
U13A C30A | 1.11
G12C C33G G44C C49U | 0.539
G12C C33A G51C C62G | ≤ 0.5
G12C G17C C22A G58A | ≤ 0.5
U13A A14G A37C G50C G51C | 0.566
U13A A21C A42G C62A A69U | ≤ 0.5
U13A A14U A40C | 0.556
G12C G25A A43C | 0.639
G12C U19G G25A C49U U59A U64A | ≤ 0.5

Variant | yeast fitness
G12C U47A | 0.596
G12C U47G | 0.602
U13A C24U G41U U47C | ≤ 0.5
G12C G67U | 0.767
U13A C33G C55A | ≤ 0.5
U13A C24A C60U | ≤ 0.5
G12C G25A U35C | 0.552
U13A C30U G38C C49A | ≤ 0.5
U13A A21C G38A A40U G50C C60G A70G | ≤ 0.5
U13A A15G G48A A65G | 0.581
G12C U26C A43C | 0.741
U13A A21C C29U C66A | ≤ 0.5
G12U A37G C66U | 0.614
U13A C29G G48C | ≤ 0.5
G12C C30G A45U A69U | ≤ 0.5
G12C C61U | 0.746
G12C C61G | 0.635
G12C U19G G25A U59A U64A | 0.623
U13A A20U C31G C34U G67U | ≤ 0.5
G12C G51A U59A C62G | ≤ 0.5
U13A C46A A69C | 0.722

Variant | yeast fitness
U13A A57G | 0.792
G12C U28A G56A A57C | ≤ 0.5
U13A C34U | 0.58
U13A A21G G63A | 0.652
U13A A40U | 0.99
G12C G23C C49G A57U A65C | ≤ 0.5
G12C G44A | 0.879
U13A C24A | 0.624
U13A C24U | 0.795
G12C G39A A70G | 0.537
U13A C55U | 0.626
G12C U26C A43C U54C | ≤ 0.5
G12C G39C A43G | ≤ 0.5
G12C U28G A37G G41A G48A | 0.549
U13A C22G C24G A36U A40C A45G C66A | ≤ 0.5
U13A C31G A42G | 0.699
U13A C30U G58C | ≤ 0.5
U13A C46A | 0.979
G12C C33G A37G A40C C49G G67C | 0.539
U13A C61G A70G | 0.6
G12C U35G A69C | 0.571
